From ChEMBL document CHEMBL4376872, “Scaffold Hopping of Natural Product Evodiamine: Discovery of a Novel Antitumor Scaffold with Excellent Potency against Colon Cancer” (J Med Chem, 2020)
Activity calls are given as the source filed them. The calls are words filed in the database; no cut-off is given here.

Experiments:
HCT-116 [1] = test: Cell cycle arrest in human HCT116 cells assessed as accumulation in G2 phase at 4 nM incubated for 24 hrs by propidium iodide staining based flow cytometry (reference value: 12.52 %); type: functional
[2] = target: PI3-kinase p110-alpha/p85-alpha (Homo sapiens) (UniProt P27986+P42336); test: Inhibition of PI3K p110alpha/p85alpha (unknown origin) using PI3K lipid as substrate at 5 uM incubated for 40 mins in presence of 2.5 uM ATP by kinase-Glo luminescence assay relative to control; type: protein-complex assay
PC-3 = test: Antiproliferative activity against human PC3 cells assessed as reduction in cell viability incubated for 72 hrs by CCK8 assay; type: functional, cell-based; details: PC-3, 72 h
BEL-7404 tumor cell line = test: Antiproliferative activity against human Bel7404 cells assessed as reduction in cell viability incubated for 72 hrs by CCK8 assay; type: functional, cell-based; details: BEL-7404, 72 h
[3] = target: cAMP-dependent protein kinase catalytic subunit alpha (Homo sapiens) (UniProt P17612); test: Inhibition of PKAC-alpha (unknown origin) using CREBtide as substrate at 5 uM incubated for 40 mins in presence of 10 uM ATP by kiase-Glo luminescence assay relative to control
HCT-116 [4] = test: Cell cycle arrest in human HCT116 cells assessed as accumulation in G1 phase at 12 nM incubated for 24 hrs by propidium iodide staining based flow cytometry (reference value: 45.18 %); type: functional
A549 = test: Antiproliferative activity against human A549 cells assessed as reduction in cell viability incubated for 72 hrs by CCK8 assay; type: functional, cell-based; details: A549, 72 h
[5] = target: CDK9/cyclin T1 (Homo sapiens) (UniProt O60563+P50750); test: Inhibition of CDK9/Cyclin T1 (unknown origin) using PDKtide as substrate at 5 uM incubated for 40 mins in presence of 10 uM ATP by kinase-Glo luminescence assay relative to control; type: protein-complex assay
[6] = target: Poly [ADP-ribose] polymerase 1 (Homo sapiens) (UniProt P09874); test: Inhibition of PARP1 (unknown origin) using biotin-NAD+, NAD+ and sIDNA as substrate at 5 uM incubated for 1 hr by ELISA relative to control
SK-HEP1 = test: Antiproliferative activity against human SKHEP1 cells assessed as reduction in cell viability incubated for 72 hrs by CCK8 assay; type: functional, cell-based; details: SK-HEP1, 72 h
HCT-116 [7] = test: Induction of apoptosis in human HCT116 cells at 0.20 uM incubated for 24 hrs by annexin V-FITC and propidium iodide staining based flow cytometry (reference value: 0.86 %); type: functional
[8] = tested on: Tyrosine-protein kinase ABL1 (Homo sapiens), P00519 [T315I]; test: Inhibition of Abl T315I mutant (unknown origin) using Abltide as substrate at 5 uM incubated for 40 mins in presence of 10 uM ATP by kiase-Glo luminescence assay relative to control
[9] = target: Matrix metalloproteinase-9 (Homo sapiens) (UniProt P14780); test: Inhibition of MMP9 (unknown origin) using Mca-PLGLDpaAR as substrate at 5 uM preincubated with enzyme for 2 hrs followed by incubation with substrate for 15 mins by fluorescence based analysis relative to control
[10] = target: CDK4/Cyclin D3 (Homo sapiens) (UniProt P11802+P30281); test: Inhibition of CDK4/Cyclin D3 (unknown origin) using Rb as substrate at 5 uM incubated for 40 mins in presence of 10 uM ATP by kinase-Glo luminescence assay relative to control; type: protein-complex assay
[11] = target: Lysine-specific demethylase 4A (Homo sapiens) (UniProt O75164); test: Inhibition of JMJD2A (unknown origin) using biotinylated histone H3 peptide as substrate at 5 uM incubated for 60 mins by AlphaScreen assay relative to control
Homo sapiens = organism: Homo sapiens; test: Inhibition of PDE4D7 (unknown origin) using FAM-cAMP as substrate at 5 uM incubated for 1 hr by fluorescence polarization assay relative to control
[12] = target: 3',5'-cyclic-AMP phosphodiesterase 4A (Homo sapiens) (UniProt P27815); test: Inhibition of PDE4A4 (unknown origin) using FAM-cAMP as substrate at 5 uM incubated for 1 hr by fluorescence polarization assay relative to control
Tubulin (Homo sapiens) = Tubulin (Homo sapiens) (UniProt P68371+Q9H4B7+P0DPH7+P68366+Q13509+Q71U36+P04350+Q3ZCM7+P07437+P68363+Q9BQE3+Q6PEY2+Q13885+Q9BVA1+Q9BUF5); test: Inhibition of tubulin polymerization in human HCT116 cells assessed as disruption of microtubule by measuring clustered microtubule arrangement in cytosol around the nucleus at 0.4 to 10 uM incubated for 12 hrs by immunofluorescence based analysis; type: cell-based
How it was run: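 HCT116 cells were exposed to several concentrations for 12 h, with paclitaxel as the control. Nuclei were stained with DAPI and microtubules with mouse anti-α-tubulin. Microtubule organization was imaged by laser confocal microscopy.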

HCT-116 [13] = test: Cell cycle arrest in human HCT116 cells assessed as accumulation in G2 phase at 12 nM incubated for 24 hrs by propidium iodide staining based flow cytometry (reference value: 12.52 %); type: functional
[14] = target: Protein mono-ADP-ribosyltransferase PARP15 (Homo sapiens) (UniProt Q460N3); test: Inhibition of PARP15 (unknown origin) using biotin-NAD+, NAD+ and sIDNA as substrate at 5 uM incubated for 1 hr by ELISA relative to control
HCT-116 [15] = test: Antitumor activity against human HCT116 cells xenografted in mouse assessed as reduction in tumor growth at 4 mg/kg, ip bid for 21 days administration starting from 10 days after tumor cell implantation measured every 2 or 4 days till the end of the treatment period relative to control; type: functional; details: HCT-116, ip, read-out: TGI
How it was run: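 HCT116 xenografts in nude mice; intraperitoneal dosing on 21 consecutive days; tumour growth inhibition (TGI) versus untreated control, with body weight recorded. n = 6 mice per group; mean ± SEM; significance by Student's t test versus control.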

HCT-116 [16] = test: Cell cycle arrest in human HCT116 cells assessed as accumulation in S phase at 4 nM incubated for 24 hrs by propidium iodide staining based flow cytometry (reference value: 42.31 %); type: functional
Tubulin = Tubulin (Sus scrofa, UniProt P02554+P02550); test: (§1) Inhibition of porcine brain tubulin polymerization measured at 1 min interval over 20 mins by absorbance based assay
Tubulin (Sus scrofa) = Tubulin (Sus scrofa) (UniProt P02554+P02550); test: as §1
[17] = target: Poly [ADP-ribose] polymerase tankyrase-1 (Homo sapiens) (UniProt O95271); test: Inhibition of TNKS1 (unknown origin) using biotin-NAD+, NAD+ and sIDNA as substrate at 5 uM incubated for 1 hr by ELISA relative to control
[18] = target: Serine/threonine-protein kinase PLK1 (Homo sapiens) (UniProt P53350); test: Inhibition of PLK1 (unknown origin) using PLK1 peptide as substrate at 5 uM incubated for 40 mins in presence of 10 uM ATP by kiase-Glo luminescence assay relative to control
Serine/threonine-protein kinase PLK1 (Homo sapiens), sequence (P53350 whole entry): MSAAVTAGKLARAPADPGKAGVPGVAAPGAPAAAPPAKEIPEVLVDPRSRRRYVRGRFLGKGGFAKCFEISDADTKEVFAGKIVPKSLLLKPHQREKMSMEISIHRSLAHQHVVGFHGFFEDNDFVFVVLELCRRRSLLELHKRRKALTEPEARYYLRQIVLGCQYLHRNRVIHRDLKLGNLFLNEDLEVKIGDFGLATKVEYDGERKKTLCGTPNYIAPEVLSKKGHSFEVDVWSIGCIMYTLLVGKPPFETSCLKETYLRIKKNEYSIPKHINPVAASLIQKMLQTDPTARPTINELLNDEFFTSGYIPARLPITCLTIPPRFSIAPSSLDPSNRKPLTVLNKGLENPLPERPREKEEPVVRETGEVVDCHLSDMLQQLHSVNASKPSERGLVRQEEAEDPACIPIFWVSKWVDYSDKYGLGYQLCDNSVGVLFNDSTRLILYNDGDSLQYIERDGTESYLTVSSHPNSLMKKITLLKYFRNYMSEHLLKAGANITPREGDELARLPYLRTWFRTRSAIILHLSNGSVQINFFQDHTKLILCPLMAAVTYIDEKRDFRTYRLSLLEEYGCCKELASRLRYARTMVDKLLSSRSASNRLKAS

Matrix metalloproteinase-9 (Homo sapiens), sequence (P14780 whole entry): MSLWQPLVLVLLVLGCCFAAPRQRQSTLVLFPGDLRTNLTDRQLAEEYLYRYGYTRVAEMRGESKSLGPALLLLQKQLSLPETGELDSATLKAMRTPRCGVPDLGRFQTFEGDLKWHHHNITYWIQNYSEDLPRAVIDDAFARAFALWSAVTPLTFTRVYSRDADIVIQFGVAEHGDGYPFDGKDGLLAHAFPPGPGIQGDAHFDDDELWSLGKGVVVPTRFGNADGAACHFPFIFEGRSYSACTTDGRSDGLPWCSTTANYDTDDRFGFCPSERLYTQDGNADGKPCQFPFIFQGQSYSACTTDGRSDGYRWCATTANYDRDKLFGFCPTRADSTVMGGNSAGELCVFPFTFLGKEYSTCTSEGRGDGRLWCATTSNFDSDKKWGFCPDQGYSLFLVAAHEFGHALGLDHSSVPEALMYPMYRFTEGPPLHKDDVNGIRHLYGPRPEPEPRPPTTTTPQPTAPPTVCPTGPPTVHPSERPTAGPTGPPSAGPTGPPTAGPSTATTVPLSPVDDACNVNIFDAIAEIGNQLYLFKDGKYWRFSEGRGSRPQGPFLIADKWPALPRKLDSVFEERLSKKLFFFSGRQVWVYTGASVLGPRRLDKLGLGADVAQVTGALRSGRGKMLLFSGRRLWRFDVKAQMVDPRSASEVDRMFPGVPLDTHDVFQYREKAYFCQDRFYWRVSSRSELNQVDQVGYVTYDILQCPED
3',5'-cyclic-AMP phosphodiesterase 4A (Homo sapiens), sequence (P27815 whole entry): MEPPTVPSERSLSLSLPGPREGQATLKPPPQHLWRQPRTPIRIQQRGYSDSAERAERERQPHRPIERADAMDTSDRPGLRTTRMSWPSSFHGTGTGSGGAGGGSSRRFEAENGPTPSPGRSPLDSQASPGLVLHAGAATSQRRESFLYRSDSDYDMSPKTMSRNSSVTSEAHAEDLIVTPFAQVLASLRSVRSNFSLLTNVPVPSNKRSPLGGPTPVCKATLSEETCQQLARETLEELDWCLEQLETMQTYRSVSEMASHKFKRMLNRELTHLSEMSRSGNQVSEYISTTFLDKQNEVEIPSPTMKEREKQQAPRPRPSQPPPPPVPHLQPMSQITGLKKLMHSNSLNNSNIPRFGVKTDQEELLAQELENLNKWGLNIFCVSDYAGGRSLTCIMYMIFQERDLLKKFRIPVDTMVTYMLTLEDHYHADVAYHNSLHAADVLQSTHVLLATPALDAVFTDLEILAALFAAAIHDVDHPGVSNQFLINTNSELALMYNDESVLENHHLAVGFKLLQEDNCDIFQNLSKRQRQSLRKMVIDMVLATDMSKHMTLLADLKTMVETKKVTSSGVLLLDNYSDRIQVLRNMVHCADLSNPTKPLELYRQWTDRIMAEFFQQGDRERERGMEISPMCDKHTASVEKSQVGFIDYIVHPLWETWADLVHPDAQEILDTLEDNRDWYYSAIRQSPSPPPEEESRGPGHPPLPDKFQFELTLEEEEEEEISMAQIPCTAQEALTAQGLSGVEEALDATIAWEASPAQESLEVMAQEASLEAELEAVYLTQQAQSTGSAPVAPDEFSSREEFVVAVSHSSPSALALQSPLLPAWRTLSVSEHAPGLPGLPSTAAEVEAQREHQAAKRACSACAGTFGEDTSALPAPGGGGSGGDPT
Poly [ADP-ribose] polymerase 1 (Homo sapiens), sequence (P09874 whole entry): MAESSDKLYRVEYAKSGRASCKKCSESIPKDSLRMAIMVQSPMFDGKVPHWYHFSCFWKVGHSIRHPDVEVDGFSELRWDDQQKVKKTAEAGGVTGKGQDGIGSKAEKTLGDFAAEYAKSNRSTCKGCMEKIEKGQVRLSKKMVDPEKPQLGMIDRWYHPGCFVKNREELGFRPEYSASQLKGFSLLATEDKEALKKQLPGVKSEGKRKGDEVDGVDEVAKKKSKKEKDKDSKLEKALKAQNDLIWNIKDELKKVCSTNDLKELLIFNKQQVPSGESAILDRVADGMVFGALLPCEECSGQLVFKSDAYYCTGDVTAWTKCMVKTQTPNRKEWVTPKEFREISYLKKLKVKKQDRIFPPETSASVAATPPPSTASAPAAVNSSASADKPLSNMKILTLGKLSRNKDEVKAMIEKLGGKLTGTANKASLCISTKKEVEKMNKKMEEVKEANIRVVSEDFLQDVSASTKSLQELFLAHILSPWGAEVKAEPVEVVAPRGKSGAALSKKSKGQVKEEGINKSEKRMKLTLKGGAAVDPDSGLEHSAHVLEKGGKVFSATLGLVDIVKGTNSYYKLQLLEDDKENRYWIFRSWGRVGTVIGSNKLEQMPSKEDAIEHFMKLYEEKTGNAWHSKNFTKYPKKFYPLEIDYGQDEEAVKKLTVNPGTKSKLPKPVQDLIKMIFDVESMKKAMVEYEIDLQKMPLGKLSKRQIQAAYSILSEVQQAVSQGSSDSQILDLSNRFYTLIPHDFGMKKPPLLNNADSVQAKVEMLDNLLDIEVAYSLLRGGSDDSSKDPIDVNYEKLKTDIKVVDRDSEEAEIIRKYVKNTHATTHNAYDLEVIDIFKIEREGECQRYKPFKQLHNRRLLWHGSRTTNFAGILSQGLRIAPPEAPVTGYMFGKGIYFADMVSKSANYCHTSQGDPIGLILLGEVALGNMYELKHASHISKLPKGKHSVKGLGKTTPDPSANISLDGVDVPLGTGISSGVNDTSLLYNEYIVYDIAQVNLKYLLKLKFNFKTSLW
Protein mono-ADP-ribosyltransferase PARP15 (Homo sapiens), sequence (Q460N3 whole entry): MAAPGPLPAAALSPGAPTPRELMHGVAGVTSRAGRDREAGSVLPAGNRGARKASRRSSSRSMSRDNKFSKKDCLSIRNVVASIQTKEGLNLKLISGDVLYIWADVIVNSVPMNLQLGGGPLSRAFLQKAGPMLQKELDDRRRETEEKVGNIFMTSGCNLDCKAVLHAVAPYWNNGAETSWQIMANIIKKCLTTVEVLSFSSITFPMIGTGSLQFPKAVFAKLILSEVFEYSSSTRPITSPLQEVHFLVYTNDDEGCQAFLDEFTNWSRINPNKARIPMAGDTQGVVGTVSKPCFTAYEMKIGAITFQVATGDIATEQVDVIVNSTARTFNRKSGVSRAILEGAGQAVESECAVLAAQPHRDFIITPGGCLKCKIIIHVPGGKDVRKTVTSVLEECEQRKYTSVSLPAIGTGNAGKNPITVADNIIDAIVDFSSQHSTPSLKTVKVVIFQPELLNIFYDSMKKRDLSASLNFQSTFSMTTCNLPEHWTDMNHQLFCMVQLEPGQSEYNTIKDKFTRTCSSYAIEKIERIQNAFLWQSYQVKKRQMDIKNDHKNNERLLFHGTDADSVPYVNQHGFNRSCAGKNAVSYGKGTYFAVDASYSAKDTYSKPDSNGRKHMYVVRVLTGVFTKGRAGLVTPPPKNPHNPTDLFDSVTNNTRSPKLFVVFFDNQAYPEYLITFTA
Lysine-specific demethylase 4A (Homo sapiens), sequence (O75164 whole entry): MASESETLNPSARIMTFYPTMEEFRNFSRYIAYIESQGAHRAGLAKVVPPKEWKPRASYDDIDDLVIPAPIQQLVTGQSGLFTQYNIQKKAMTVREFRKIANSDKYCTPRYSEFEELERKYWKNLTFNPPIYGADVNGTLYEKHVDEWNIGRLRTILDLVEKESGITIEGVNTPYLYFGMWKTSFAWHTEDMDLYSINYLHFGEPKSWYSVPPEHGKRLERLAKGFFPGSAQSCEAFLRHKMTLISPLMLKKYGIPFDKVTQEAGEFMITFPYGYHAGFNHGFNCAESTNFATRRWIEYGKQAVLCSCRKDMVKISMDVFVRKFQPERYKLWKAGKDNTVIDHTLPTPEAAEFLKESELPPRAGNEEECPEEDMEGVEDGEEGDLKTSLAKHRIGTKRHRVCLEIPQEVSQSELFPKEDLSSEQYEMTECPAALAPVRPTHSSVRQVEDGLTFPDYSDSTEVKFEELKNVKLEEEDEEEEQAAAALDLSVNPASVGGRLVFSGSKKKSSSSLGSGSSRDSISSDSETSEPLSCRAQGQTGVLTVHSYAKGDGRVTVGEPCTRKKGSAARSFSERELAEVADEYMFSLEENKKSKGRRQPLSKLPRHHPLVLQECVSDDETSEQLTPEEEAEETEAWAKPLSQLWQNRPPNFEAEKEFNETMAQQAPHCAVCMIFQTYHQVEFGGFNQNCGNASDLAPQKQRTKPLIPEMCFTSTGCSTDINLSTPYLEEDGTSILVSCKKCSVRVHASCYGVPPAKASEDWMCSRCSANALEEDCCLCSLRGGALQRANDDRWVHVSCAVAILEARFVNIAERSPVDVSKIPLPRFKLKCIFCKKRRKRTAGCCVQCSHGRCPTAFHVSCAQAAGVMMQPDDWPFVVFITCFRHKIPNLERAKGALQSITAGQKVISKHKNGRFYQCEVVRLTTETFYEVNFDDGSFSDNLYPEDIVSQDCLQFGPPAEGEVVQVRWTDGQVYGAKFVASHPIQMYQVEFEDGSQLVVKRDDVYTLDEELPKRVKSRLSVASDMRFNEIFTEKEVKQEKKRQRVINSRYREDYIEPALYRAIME

COc1ccc2c(c1)cc1n2CCN2C(=O)c3cc(F)ccc3N(C)C12 (stereo unspecified)
Activity (HCT-116 [1]): 17.73% | inhibition [2]: < 20% | IC50 (PC-3): 300 nM | IC50 (BEL-7404 tumor cell line): 100 nM | inhibition [3]: < 20% | Activity (HCT-116 [4]): 24.07% | IC50 (A549): 159000 nM | inhibition [5]: < 20% | inhibition [6]: < 20% | IC50 (SK-HEP1): 1300 nM | Activity (HCT-116 [7]): 45.97% | inhibition [8]: < 20% | inhibition [9]: < 20% | inhibition [10]: < 20% | inhibition [11]: < 20% | inhibition (Homo sapiens): < 20% | inhibition [12]: < 20% | inhibition (Tubulin (Homo sapiens)): Active | Activity (HCT-116 [13]): 35.49% | inhibition [14]: < 20% | inhibition in vivo at 4 mg/kg (HCT-116 [15]): 37% | Activity (HCT-116 [16]): 39.26% | IC50 (Tubulin): 26300 nM | inhibition (Tubulin (Sus scrofa)): Dose-dependent effect | inhibition [17]: < 20% | inhibition [18]: < 20%
